Article PMC12034913 (Journal of Clinical Pharmacology, 2024)

Tests used:
[1] = Open-label drug–drug interaction study: dasatinib plasma pharmacokinetics; assay type: in vivo, human
In short: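 Healthy fasted volunteers (N = 18). Test compound given as a 100 mg IR tablet orally with ~240 mL water on day 1 alone and on day 6 after 40 mg delayed-release PPI QD on evenings of days 2–5. Fasted ≥10 h before and 4 h after dose. K2EDTA plasma was analysed by LC-MS/MS (LLOQ 0.75 ng/mL). PK was non-compartmental, with day 6/day 1 geometric mean ratios and 90% CI from ANOVA on ln-values.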

[2] = proposed threshold; cited from earlier work
[3] = cited from earlier work
[4] = omeprazole 40 mg at steady state, 10 h before crystalline dasatinib 100 mg

- extrapolated area in the plasma concentration–time profile (mean ± SD) ([1]; crystalline dasatinib formulation administered alone): 2.7%
- reduction in dasatinib plasma exposure ([1]; dosing interval of 10 h between PPI and crystalline dasatinib): ~90%
- AUC(0-t) ([1]; human, plasma, oral, 100 mg): 735 ng·h/mL
- Cmax ([1]; human, plasma, oral, 100 mg): 195 ng/mL
- AUC(0-t) ([1]; human, plasma, po, 100 mg): 798 ± 274 ng·h/mL
- Cmax ([1]; human, plasma, po, 100 mg): 225 ± 105 ng/mL
- half-life ([1]; human, plasma, po, 100 mg): 5.7 ± 1.5 h
- mean reduction of Cmax by omeprazole comedication [1, 4]: 96%
- reduction of AUC0-24 by omeprazole comedication [1, 4]: 89%
- reduction of GI absorption and bioavailability ([1]; omeprazole at steady state dosed in the evening 10 h prior to crystalline dasatinib): about 90%
- Cmax ratio Test/Control (geometric means) ([1]; test = with omeprazole, control = crystalline dasatinib alone, 90% CI 2.73-4.96): 3.7%
- AUC0-24 ratio Test/Control (geometric means) ([1]; test = with omeprazole, control = crystalline dasatinib alone, 90% CI 9.13-14.59): 11.5%
SMILES: Cc1nc(Nc2ncc(C(=O)Nc3c(C)cccc3Cl)s2)cc(N2CCN(CCO)CC2)n1 [Crystalline Dasatinib, dasatinib]
- Cmax threshold for achieving MMR [2]: 69.2 ng/mL
- effect on dasatinib plasma exposure ([3]; antacid administered 2 h prior to crystalline dasatinib): unaffected
- reduction in absorption and bioavailability of dasatinib with PPIs ([3]; experimental setting controlled for gastric pH above 4): ≤ 80%
